Laboratory results as given in ChEMBL document CHEMBL5724801, “EUbOPEN Chemogenomics Library - Multiplex” (2024).
“And” between values parts separate entries of the source, which are not always exact repeats. Equal values may be shown once.

Test system: U2OS
Test: Multiplex assay against U2OS
Type: toxicity, cell-based
Settings: human, 12 h, 1 µM, compound concentration 1 uM
In short: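 Hoechst33342, BioTracker Green Microtubule Cytoskeleton Dye, MitoTracker Red and Annexin V Alexa Fluor 680 were added to live cells at seeding, and imaging on a CQ1 microscope at 37°C and 5% CO2 followed compound addition. Gating by CellPathfinder machine learning separated cells into Hoechst high-intensity objects or normal cells, then normal cells into healthy, pyknosed or fragmented nuclei, then pyknosed cells into mitotic or apoptotic. Per cents of healthy-nucleus cells are reported for the tubulin, mitochondrial-mass and membrane-permeability phenotypes.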

Compound | Population Fragmented Nuclei (%) | Population Healthy Nuclei (%) | Population Hoechst High Intensity Objects (%) | Population Membrane Permeable-Phenotype (%) | Population Mitochondria Different-Phenotype (%) | Population Mitotic Cells (%) | Population Normal (%) | Population Pyknosed Nuclei (%) | Population Tubulin-Different-Phenotype (%) | Total Cell Count
Cl.Clc1cc2cc(c1)-c1cnn3ccc(nc13)NCCOCCO2 | 3.05% and 2.1% | 88.09% and 86.01% | 0% | 0.94% and 0.81% | 0% and 8.94% | 56.25% and 94.12% | 100% | 8.86% and 11.89% | 0.94% and 0% | 361 and 143
CN(C)Cc1cccc(NC(=C2C(=O)Nc3cc(C(N)=O)ccc32)c2ccccc2)c1 | 1.29% and 3.85% | 87.11% and 82.69% | 0% | 1.78% and 2.33% | 0.59% and 5.43% | 62.22% and 61.9% | 100% | 11.6% and 13.46% | 1.18% and 0% | 388 and 156
C[C@H](N)COC(=O)[C@@H](CCCCN)NC(=O)Cc1c(-c2ccc3ccccc3c2)[nH]c2c1ccc1ccccc12 | 26% and 14% | 66% and 78% | 3% and 0% | 6% and 4% | 3% and 2% | 26% and 25% | 96% and 99% | 6% | 3% and 4% | 244 and 128
COCCNc1nc2ccc(C#CC3(O)CCCCC3)cc2n1-c1ccnc(N)n1 | 1.38% and 4.59% | 91.46% and 77.06% | 0% | 0.9% and 4.76% | 0% and 4.76% | 46.15% and 75% | 100% | 7.16% and 18.35% | 0.6% and 0% | 

Same assay, conditions: human, 12 h, 1 µM, compound concentration 1 uM

Compound | Population Apoptotic (%)
CN(C)Cc1cccc(NC(=C2C(=O)Nc3cc(C(N)=O)ccc32)c2ccccc2)c1 | 37.78% and 38.1%
C[C@H](N)COC(=O)[C@@H](CCCCN)NC(=O)Cc1c(-c2ccc3ccccc3c2)[nH]c2c1ccc1ccccc12 | 73% and 75%
COCCNc1nc2ccc(C#CC3(O)CCCCC3)cc2n1-c1ccnc(N)n1 | 53.85% and 25%

Same assay, conditions: human, 12 h, 10 µM, compound concentration 10 uM

Compound | Population Apoptotic (%) | Population Fragmented Nuclei (%) | Population Healthy Nuclei (%) | Population Hoechst High Intensity Objects (%) | Population Membrane Permeable-Phenotype (%) | Population Mitotic Cells (%) | Population Normal (%) | Population Pyknosed Nuclei (%) | Population Tubulin-Different-Phenotype (%) | Total Cell Count
Cl.Clc1cc2cc(c1)-c1cnn3ccc(nc13)NCCOCCO2 | 35.21% and 35.71% | 3.56% and 1.13% | 82.38% and 83.05% | 0% | 0.96% and 3.4% | 64.79% and 64.29% | 100% | 14.06% and 15.82% | 2.16% and 1.36% | 505 and 177
CN(C)Cc1cccc(NC(=C2C(=O)Nc3cc(C(N)=O)ccc32)c2ccccc2)c1 | 35.71% and 43.75% |  | 86.17% and 71.36% | 0% | 3.66% and 11.27% | 64.29% and 56.25% | 100% | 10.19% and 8.04% | 6.48% and 4.93% | 412 and 199
C[C@H](N)COC(=O)[C@@H](CCCCN)NC(=O)Cc1c(-c2ccc3ccccc3c2)[nH]c2c1ccc1ccccc12 | 78% and 50% | 23% and 24% | 69% and 73% | 2% and 0% |  | 21% and 50% | 97% and 100% | 7% and 1% | 3% and 5% | 279 and 106
COCCNc1nc2ccc(C#CC3(O)CCCCC3)cc2n1-c1ccnc(N)n1 | 38.46% and 41.03% | 1.89% and 3.8% | 82.78% and 75% | 0% | 8.26% and 7.25% | 61.54% and 58.97% | 100% | 15.33% and 21.2% | 15.38% and 10.87% | 424 and 184

Same assay, conditions: human, 12 h, 10 µM, compound concentration 10 uM

Compound | Population Mitochondria Different-Phenotype (%)
C[C@H](N)COC(=O)[C@@H](CCCCN)NC(=O)Cc1c(-c2ccc3ccccc3c2)[nH]c2c1ccc1ccccc12 | 1% and 3%

Same assay, conditions: human, 24 h, 1 µM, compound concentration 1 uM

Compound | Population Apoptotic (%) | Population Fragmented Nuclei (%) | Population Healthy Nuclei (%) | Population Hoechst High Intensity Objects (%) | Population Membrane Permeable-Phenotype (%) | Population Mitochondria Different-Phenotype (%) | Population Mitotic Cells (%) | Population Normal (%) | Population Pyknosed Nuclei (%) | Population Tubulin-Different-Phenotype (%)
Cl.Clc1cc2cc(c1)-c1cnn3ccc(nc13)NCCOCCO2 | 43.75% and 57.89% | 2.2% and 1.09% | 88.2% and 88.52% | 0% | 0.68% and 3.09% | 0% and 5.56% | 56.25% and 42.11% | 100% | 9.6% and 10.38% | 0.45% and 0%
CN(C)Cc1cccc(NC(=C2C(=O)Nc3cc(C(N)=O)ccc32)c2ccccc2)c1 | 42% and 39.29% | 1.87% and 0.52% | 88.81% and 84.97% | 0% | 1.89% and 4.27% | 0.42% and 6.1% | 58% and 60.71% | 100% | 9.33% and 14.51% | 1.47% and 0.61%
C[C@H](N)COC(=O)[C@@H](CCCCN)NC(=O)Cc1c(-c2ccc3ccccc3c2)[nH]c2c1ccc1ccccc12 | 83% and 90% | 22% and 16% | 68% and 77% | 2% and 1% | 3% and 6% | 1% | 16% and 10% | 97% and 98% | 8% and 5% | 2% and 3%
COCCNc1nc2ccc(C#CC3(O)CCCCC3)cc2n1-c1ccnc(N)n1 | 34.62% and 40% | 0.86% and 3.12% | 87.96% and 85.16% | 0% | 0.49% and 4.59% | 0.24% and 2.75% | 65.38% and 60% | 100% | 11.18% and 11.72% | 0.73% and 0%

Same assay, conditions: human, 24 h, 1 µM, compound concentration 1 uM

Compound | Total Cell Count
Cl.Clc1cc2cc(c1)-c1cnn3ccc(nc13)NCCOCCO2 | 500 and 183
CN(C)Cc1cccc(NC(=C2C(=O)Nc3cc(C(N)=O)ccc32)c2ccccc2)c1 | 536 and 193
C[C@H](N)COC(=O)[C@@H](CCCCN)NC(=O)Cc1c(-c2ccc3ccccc3c2)[nH]c2c1ccc1ccccc12 | 292 and 170

Same assay, conditions: human, 24 h, 10 µM, compound concentration 10 uM

Compound | Population Apoptotic (%) | Population Fragmented Nuclei (%) | Population Healthy Nuclei (%) | Population Hoechst High Intensity Objects (%) | Population Membrane Permeable-Phenotype (%) | Population Mitochondria Different-Phenotype (%) | Population Mitotic Cells (%) | Population Normal (%) | Population Pyknosed Nuclei (%) | Population Tubulin-Different-Phenotype (%)
Cl.Clc1cc2cc(c1)-c1cnn3ccc(nc13)NCCOCCO2 | 55.41% and 45% | 1.48% and 2.62% | 86.37% and 79.91% | 0.16% and 0% | 0.19% and 2.73% | 0% and 4.37% | 44.59% and 55% | 99.84% and 100% | 12.15% and 17.47% | 1.33% and 2.73%
CN(C)Cc1cccc(NC(=C2C(=O)Nc3cc(C(N)=O)ccc32)c2ccccc2)c1 | 50.75% and 51.72% |  | 82.77% and 70.62% | 0% | 2.06% and 8.72% |  | 49.25% and 48.28% | 100% | 14.26% and 13.74% | 4.88% and 2.68%
C[C@H](N)COC(=O)[C@@H](CCCCN)NC(=O)Cc1c(-c2ccc3ccccc3c2)[nH]c2c1ccc1ccccc12 | 81% and 100% | 19% and 17% | 73% and 79% | 2% | 5% and 11% | 1% and 3% | 18% and 0% | 97% | 6% and 2% | 2% and 6%
COCCNc1nc2ccc(C#CC3(O)CCCCC3)cc2n1-c1ccnc(N)n1 | 27.97% and 41.07% | 1.32% and 3.03% | 76.5% and 68.69% | 0% | 2.7% and 6.62% |  | 72.03% and 58.93% | 100% | 22.18% and 28.28% | 15.72% and 8.82%

Same assay, conditions: human, 24 h, 10 µM, compound concentration 10 uM

Compound | Total Cell Count
Cl.Clc1cc2cc(c1)-c1cnn3ccc(nc13)NCCOCCO2 | 610 and 229
CN(C)Cc1cccc(NC(=C2C(=O)Nc3cc(C(N)=O)ccc32)c2ccccc2)c1 | 470 and 211
C[C@H](N)COC(=O)[C@@H](CCCCN)NC(=O)Cc1c(-c2ccc3ccccc3c2)[nH]c2c1ccc1ccccc12 | 337 and 142
COCCNc1nc2ccc(C#CC3(O)CCCCC3)cc2n1-c1ccnc(N)n1 | 532 and 198

Same assay, conditions: human, 48 h, 1 µM, compound concentration 1 uM

Compound | Population Apoptotic (%) | Population Fragmented Nuclei (%) | Population Healthy Nuclei (%) | Population Hoechst High Intensity Objects (%) | Population Membrane Permeable-Phenotype (%) | Population Mitochondria Different-Phenotype (%) | Population Mitotic Cells (%) | Population Normal (%) | Population Pyknosed Nuclei (%) | Population Tubulin-Different-Phenotype (%)
Cl.Clc1cc2cc(c1)-c1cnn3ccc(nc13)NCCOCCO2 | 47.73% and 42.42% | 3.1% and 2.92% | 87.5% and 86.36% | 0% | 0.98% and 3.01% | 0% and 3.01% | 52.27% and 57.58% | 100% | 9.4% and 10.71% | 0.85% and 1.5%
CN(C)Cc1cccc(NC(=C2C(=O)Nc3cc(C(N)=O)ccc32)c2ccccc2)c1 | 48.91% and 34.38% | 3.29% and 3.37% | 86.93% and 86.81% | 0.11% and 0% | 1.34% and 2.47% | 0.37% and 3.53% | 51.09% and 65.62% | 99.89% and 100% | 9.78% and 9.82% | 1.1% and 0.71%
C[C@H](N)COC(=O)[C@@H](CCCCN)NC(=O)Cc1c(-c2ccc3ccccc3c2)[nH]c2c1ccc1ccccc12 | 79% and 73% | 16% and 17% | 78% and 73% | 1% and 2% | 2% and 3% | 2% and 4% | 20% and 26% | 98% and 97% | 5% and 8% | 2% and 1%
COCCNc1nc2ccc(C#CC3(O)CCCCC3)cc2n1-c1ccnc(N)n1 | 38.1% and 52% | 2.24% and 2.58% | 88.37% and 84.54% | 0% | 0.63% and 0.61% | 0% and 2.44% | 61.9% and 48% | 100% | 9.4% and 12.89% | 1.14% and 1.22%

Same assay, conditions: human, 48 h, 1 µM, compound concentration 1 uM

Compound | Total Cell Count
CN(C)Cc1cccc(NC(=C2C(=O)Nc3cc(C(N)=O)ccc32)c2ccccc2)c1 | 942 and 326
C[C@H](N)COC(=O)[C@@H](CCCCN)NC(=O)Cc1c(-c2ccc3ccccc3c2)[nH]c2c1ccc1ccccc12 | 440 and 231

Same assay, conditions: human, 48 h, 10 µM, compound concentration 10 uM

Compound | Population Apoptotic (%) | Population Fragmented Nuclei (%) | Population Healthy Nuclei (%) | Population Hoechst High Intensity Objects (%) | Population Membrane Permeable-Phenotype (%) | Population Mitochondria Different-Phenotype (%) | Population Mitotic Cells (%) | Population Normal (%) | Population Pyknosed Nuclei (%) | Population Tubulin-Different-Phenotype (%)
Cl.Clc1cc2cc(c1)-c1cnn3ccc(nc13)NCCOCCO2 | 53.64% and 54.72% | 3.97% and 2.37% | 81.76% and 83.68% | 0.19% and 0% | 1.39% and 4.4% | 0.46% and 3.77% | 46.36% and 45.28% | 99.81% and 100% | 14.27% and 13.95% | 2.43% and 3.46%
CN(C)Cc1cccc(NC(=C2C(=O)Nc3cc(C(N)=O)ccc32)c2ccccc2)c1 | 57.52% and 51.28% |  | 81.24% and 71.84% | 0% | 3.41% and 6.53% | 0.33% and 7.54% | 42.48% and 48.72% | 100% | 14.93% and 14.08% | 4.88% and 7.04%
C[C@H](N)COC(=O)[C@@H](CCCCN)NC(=O)Cc1c(-c2ccc3ccccc3c2)[nH]c2c1ccc1ccccc12 | 90% | 14% and 16% | 74% and 77% | 4% | 6% and 16% | 1% and 2% | 9% and 10% | 95% | 10% and 5% | 2% and 6%
COCCNc1nc2ccc(C#CC3(O)CCCCC3)cc2n1-c1ccnc(N)n1 | 45.97% and 47.78% | 2.08% and 1.2% | 81.79% and 62.65% | 0% | 2.38% and 2.56% |  | 54.03% and 52.22% | 100% | 16.12% and 36.14% | 13.35% and 7.69%

Same assay, conditions: human, 48 h, 10 µM, compound concentration 10 uM

Compound | Total Cell Count
Cl.Clc1cc2cc(c1)-c1cnn3ccc(nc13)NCCOCCO2 | 1060 and 380
CN(C)Cc1cccc(NC(=C2C(=O)Nc3cc(C(N)=O)ccc32)c2ccccc2)c1 | 757 and 277
C[C@H](N)COC(=O)[C@@H](CCCCN)NC(=O)Cc1c(-c2ccc3ccccc3c2)[nH]c2c1ccc1ccccc12 | 505 and 184
